Results: ChEMBL document CHEMBL4130494, “Crassiflorone derivatives that inhibit Trypanosoma brucei glyceraldehyde-3-phosphate dehydrogenase (TbGAPDH) and Trypanosoma cruzi trypanothione reductase (TcTR) and display trypanocidal activity” (Eur J Med Chem, 2017)
pIC50, pKi: −log10 of the molar value. Converted amounts (≈) assume the structure as drawn. The source made the active and inactive calls. The rule behind the calls is not given here.

Columns and labels:
[1] = target: Trypanothione reductase (Trypanosoma cruzi) (UniProt P28593); experiment: Inhibition of Trypanosoma cruzi trypanothione reductase assessed as reduction in NADPH consumption at 20 uM using 100 uM trypanothione disulfide as substrate by spectrophotometric method relative to control
Chain of Trypanothione reductase (Trypanosoma cruzi) (P28593 whole entry, looked up): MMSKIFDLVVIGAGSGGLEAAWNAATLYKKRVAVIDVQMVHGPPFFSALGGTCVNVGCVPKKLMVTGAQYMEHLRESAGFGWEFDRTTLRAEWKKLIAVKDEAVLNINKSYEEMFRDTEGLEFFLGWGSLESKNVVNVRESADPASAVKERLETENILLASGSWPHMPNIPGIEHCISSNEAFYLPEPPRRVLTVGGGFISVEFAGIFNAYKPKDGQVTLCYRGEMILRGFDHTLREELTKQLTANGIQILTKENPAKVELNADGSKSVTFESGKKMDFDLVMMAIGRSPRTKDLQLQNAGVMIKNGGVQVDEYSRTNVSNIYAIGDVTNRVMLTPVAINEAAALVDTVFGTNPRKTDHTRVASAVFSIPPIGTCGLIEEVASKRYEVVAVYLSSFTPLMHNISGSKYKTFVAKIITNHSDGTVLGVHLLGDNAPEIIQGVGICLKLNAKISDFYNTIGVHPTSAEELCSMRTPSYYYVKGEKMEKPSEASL
Method in brief: (§1)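 Recombinant TcTR (5–10 mU) at 25 °C in 40 mM HEPES, 1 mM EDTA, pH 7.5, 100 μM NADPH, 5% DMSO; started with trypanothione disulfide; NADPH consumption read at 340 nm; percentage inhibition calculated.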

[2] = target: T1, Pteridine reductase, putative (Trypanosoma brucei) (UniProt Q581W1); experiment: Inhibition of Trypanosoma brucei pteridine reductase 1 assessed as reduction in conversion of dihydrobiopterin to tetrahydrobiopterin at 10 uM up to 50 mins in presence of NADPH by cytochrome c reduction coupled photometric assay relative to control
T1 sequence (whole entry): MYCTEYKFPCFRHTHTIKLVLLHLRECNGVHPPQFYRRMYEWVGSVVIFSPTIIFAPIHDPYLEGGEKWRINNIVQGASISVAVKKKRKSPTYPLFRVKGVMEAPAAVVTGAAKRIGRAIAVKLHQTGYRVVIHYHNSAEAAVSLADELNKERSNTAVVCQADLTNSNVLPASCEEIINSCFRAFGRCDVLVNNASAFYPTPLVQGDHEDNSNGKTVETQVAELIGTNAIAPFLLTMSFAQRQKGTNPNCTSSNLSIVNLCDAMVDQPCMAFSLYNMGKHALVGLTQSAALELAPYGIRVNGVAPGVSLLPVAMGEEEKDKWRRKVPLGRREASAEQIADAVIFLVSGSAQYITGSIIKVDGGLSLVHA

hERG (KCNH2) = hERG (KCNH2) (Homo sapiens, UniProt Q12809); experiment: Inhibition of Tracer Red binding to human ERG expressed in membranes at 10 uM by fluorescence polarization assay relative to control; settings: membranes expressing human ERG, probe Tracer Red
Chain of hERG (KCNH2) (Q12809 whole entry): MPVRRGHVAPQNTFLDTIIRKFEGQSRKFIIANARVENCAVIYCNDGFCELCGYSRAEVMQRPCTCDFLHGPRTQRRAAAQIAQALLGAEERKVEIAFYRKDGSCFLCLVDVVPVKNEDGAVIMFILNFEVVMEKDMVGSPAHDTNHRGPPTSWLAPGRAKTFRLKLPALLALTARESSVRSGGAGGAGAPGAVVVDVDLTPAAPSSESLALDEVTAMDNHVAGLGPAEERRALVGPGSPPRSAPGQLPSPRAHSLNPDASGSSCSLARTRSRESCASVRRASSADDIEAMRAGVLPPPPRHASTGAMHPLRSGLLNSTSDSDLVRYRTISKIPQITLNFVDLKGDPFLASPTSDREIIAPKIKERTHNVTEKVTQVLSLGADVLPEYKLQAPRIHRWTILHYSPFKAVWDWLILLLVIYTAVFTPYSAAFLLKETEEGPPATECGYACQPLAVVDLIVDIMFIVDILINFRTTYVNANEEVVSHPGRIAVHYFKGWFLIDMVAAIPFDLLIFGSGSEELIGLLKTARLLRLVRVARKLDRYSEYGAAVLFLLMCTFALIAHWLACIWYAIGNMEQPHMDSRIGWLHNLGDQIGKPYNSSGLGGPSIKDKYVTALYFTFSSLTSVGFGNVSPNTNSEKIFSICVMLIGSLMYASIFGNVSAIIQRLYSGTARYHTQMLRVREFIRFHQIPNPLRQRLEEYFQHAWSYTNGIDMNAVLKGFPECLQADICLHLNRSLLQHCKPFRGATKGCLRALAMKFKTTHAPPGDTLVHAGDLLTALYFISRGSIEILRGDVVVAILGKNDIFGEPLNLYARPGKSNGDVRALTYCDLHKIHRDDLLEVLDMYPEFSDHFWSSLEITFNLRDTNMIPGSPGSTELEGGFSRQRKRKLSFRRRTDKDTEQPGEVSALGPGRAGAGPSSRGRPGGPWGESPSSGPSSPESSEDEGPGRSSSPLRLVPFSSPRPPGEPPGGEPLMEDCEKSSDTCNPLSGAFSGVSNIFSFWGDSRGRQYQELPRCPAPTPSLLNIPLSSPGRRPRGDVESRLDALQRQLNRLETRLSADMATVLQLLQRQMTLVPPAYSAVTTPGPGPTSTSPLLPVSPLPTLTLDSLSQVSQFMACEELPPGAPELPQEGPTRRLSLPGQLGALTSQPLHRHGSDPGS
Method in brief: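 Fluorescence polarization displacement of a high-affinity red fluorescent tracer from hERG channel–containing membrane fraction.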

CYP1A2 = target: T2, CYP1A2 (Homo sapiens, UniProt P05177); experiment: Inhibition of human CYP1A2 at 10 uM by P450-Glo assay relative to control; format: ADME
T2 sequence (P05177 whole entry): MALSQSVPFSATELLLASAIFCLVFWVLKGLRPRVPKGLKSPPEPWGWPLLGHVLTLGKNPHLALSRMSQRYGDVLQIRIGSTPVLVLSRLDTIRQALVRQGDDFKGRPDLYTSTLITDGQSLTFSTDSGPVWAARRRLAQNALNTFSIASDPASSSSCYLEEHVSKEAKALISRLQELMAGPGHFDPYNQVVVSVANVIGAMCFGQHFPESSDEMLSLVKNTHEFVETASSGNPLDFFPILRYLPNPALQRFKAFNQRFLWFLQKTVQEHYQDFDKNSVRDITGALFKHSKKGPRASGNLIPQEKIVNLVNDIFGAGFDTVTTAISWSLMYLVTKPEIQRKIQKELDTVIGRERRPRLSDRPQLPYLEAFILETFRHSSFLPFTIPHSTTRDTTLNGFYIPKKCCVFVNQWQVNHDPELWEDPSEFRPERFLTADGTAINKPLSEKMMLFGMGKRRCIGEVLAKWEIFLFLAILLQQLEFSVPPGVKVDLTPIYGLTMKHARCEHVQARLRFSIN
Method in brief: (§2)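 P450-Glo luminescent platform: CYP action on each substrate generates light; decreased light taken as inhibition.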

[3] = target: Trypanothione reductase (Trypanosoma cruzi) (UniProt P28593); experiment: Inhibition of Trypanosoma cruzi trypanothione reductase assessed as reduction in NADPH consumption at 20 uM using 40 uM trypanothione disulfide as substrate by spectrophotometric method relative to control; method in brief: as §1
Trypanothione reductase [4] = target: T3, Trypanothione reductase (Trypanosoma cruzi, UniProt P28593); experiment: Non-competitive inhibition of Trypanosoma cruzi trypanothione reductase assessed as reduction in NADPH consumption using varying levels of trypanothione disulfide as substrate by Lineweaver-Burk plot analysis
T3 sequence (P28593 whole entry): as the sequence (P28593 whole entry, looked up) above
Method in brief: (§3)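 Same TcTR assay with two fixed inhibitor concentrations and TS2 at 20, 40, 60, 100, 200 μM; inhibition type from Lineweaver–Burk plots; Ki by nonlinear least-squares fit of direct plot; inhibitor assays at least duplicate.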

CYP2C9 = CYP2C9 (Homo sapiens, UniProt P11712); experiment: Inhibition of human CYP2C9 at 10 uM by P450-Glo assay relative to control; format: ADME; method in brief: as §2
Chain of CYP2C9 (P11712 whole entry): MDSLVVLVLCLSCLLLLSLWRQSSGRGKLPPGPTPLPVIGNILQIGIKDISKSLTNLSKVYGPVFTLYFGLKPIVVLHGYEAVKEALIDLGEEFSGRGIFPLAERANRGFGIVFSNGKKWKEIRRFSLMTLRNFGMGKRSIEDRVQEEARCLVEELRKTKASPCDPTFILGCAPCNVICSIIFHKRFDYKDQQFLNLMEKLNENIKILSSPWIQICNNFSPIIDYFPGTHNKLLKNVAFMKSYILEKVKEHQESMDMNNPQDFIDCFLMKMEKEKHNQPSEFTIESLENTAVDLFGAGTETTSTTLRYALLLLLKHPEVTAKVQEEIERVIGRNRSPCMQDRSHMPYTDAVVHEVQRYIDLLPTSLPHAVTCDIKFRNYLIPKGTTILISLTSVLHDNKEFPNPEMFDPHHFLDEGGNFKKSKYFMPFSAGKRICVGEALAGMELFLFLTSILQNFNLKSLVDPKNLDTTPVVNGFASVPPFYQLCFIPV

[5] = Solubility in pH 7.4 Hanks simulated body fluid after overnight incubation by nephelometry; format: physicochemical
CYP2C19 = CYP2C19 (Homo sapiens, UniProt P33261); experiment: Inhibition of human CYP2C19 at 10 uM by P450-Glo assay relative to control; format: ADME; method in brief: as §2
Chain of CYP2C19 (P33261 whole entry): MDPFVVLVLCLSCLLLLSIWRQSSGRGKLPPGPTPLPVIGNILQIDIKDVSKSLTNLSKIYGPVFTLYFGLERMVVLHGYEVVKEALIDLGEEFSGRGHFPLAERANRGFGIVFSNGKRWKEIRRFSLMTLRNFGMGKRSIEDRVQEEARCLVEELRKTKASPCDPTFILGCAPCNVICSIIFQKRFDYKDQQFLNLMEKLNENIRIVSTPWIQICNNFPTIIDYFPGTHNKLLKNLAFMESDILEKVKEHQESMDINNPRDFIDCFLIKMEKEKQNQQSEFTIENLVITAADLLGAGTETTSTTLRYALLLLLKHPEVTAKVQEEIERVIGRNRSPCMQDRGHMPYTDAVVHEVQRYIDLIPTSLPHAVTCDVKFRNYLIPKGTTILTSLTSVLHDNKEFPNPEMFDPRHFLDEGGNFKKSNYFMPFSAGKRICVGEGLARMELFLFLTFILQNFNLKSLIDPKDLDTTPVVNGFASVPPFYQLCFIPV

[6] = Solubility in PBS after overnight incubation by nephelometry; format: physicochemical
[7] = target: T4, Pteridine reductase 1 (Leishmania major) (UniProt Q01782); experiment: Inhibition of Leishmania major pteridine reductase 1 assessed as reduction in conversion of dihydrobiopterin to tetrahydrobiopterin at 10 uM up to 50 mins in presence of NADPH by cytochrome c reduction coupled photometric assay relative to control
T4 sequence (whole entry): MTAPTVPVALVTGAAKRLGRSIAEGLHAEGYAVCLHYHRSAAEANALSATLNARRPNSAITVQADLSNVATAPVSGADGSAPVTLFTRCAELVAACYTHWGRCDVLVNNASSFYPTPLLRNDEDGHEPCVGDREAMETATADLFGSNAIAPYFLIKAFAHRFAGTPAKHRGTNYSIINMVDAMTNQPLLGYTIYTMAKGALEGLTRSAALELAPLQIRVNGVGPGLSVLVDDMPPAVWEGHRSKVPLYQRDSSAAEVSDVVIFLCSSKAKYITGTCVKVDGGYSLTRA

786-0 = experiment: Cytotoxicity against human 786-O cells assessed as mitochondrial viability at 10 uM by CMXRos staining based high-content imaging analysis relative to control; format: cell-based; settings: 786-0, 10 µM
Method in brief: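 786-O cells kept in RPMI-1640 with 2 mM glutamine, 10% FCS, streptomycin and penicillin G; mitochondria of live cells stained with MitoTracker Red CMXRos and imaged by high-content imaging.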

CYP3A4 = CYP3A4 (Homo sapiens, UniProt P08684); experiment: Inhibition of human CYP3A4 at 10 uM by P450-Glo assay relative to control; format: ADME; method in brief: as §2
Chain of CYP3A4 (P08684 whole entry): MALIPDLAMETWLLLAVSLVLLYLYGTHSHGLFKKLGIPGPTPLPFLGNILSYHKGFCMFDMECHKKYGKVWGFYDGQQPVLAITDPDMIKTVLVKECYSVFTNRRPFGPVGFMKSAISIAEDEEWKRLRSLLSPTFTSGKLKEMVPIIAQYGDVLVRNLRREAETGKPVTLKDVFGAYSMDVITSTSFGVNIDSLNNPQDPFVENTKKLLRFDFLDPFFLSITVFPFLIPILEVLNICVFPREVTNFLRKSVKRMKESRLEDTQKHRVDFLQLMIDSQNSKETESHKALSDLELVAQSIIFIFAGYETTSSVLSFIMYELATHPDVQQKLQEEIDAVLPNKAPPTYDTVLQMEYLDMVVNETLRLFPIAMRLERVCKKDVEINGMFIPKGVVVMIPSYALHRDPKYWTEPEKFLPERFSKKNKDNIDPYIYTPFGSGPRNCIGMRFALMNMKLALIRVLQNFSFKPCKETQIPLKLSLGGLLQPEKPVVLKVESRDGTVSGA

CYP2D6 = CYP2D6 (Homo sapiens, UniProt P10635); experiment: Inhibition of human CYP2D6 at 10 uM by P450-Glo assay relative to control; format: ADME; method in brief: as §2
Chain of CYP2D6 (P10635 whole entry): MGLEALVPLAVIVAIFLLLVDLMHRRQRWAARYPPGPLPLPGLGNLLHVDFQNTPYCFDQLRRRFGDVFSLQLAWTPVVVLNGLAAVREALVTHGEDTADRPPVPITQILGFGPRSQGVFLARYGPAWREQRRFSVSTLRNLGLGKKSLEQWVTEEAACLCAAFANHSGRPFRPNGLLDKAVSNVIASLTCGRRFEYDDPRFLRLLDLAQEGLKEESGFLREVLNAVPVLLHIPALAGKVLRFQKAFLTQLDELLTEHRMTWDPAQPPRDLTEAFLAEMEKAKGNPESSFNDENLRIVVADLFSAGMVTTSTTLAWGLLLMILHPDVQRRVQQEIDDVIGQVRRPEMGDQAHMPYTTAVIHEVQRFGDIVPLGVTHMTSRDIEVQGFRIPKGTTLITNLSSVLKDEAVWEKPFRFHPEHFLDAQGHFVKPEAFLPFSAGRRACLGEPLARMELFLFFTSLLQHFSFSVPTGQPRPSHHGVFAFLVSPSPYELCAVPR

[8] = Cytotoxicity against human A549 cells assessed as cell growth at 10 uM by CellTiter-Glo assay relative to control; format: cell-based; settings: read-out: Activity
Method in brief: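 A549 cells; cellular ATP measured by CellTiter-Glo luminescence as a proxy for cell number; paclitaxel 10 μM as positive control.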

[9] = Inhibition of Trypanosoma brucei glyceraldehyde-3-phosphate dehydrogenase
Trypanothione reductase [10] = target: T3, Trypanothione reductase; experiment: Inhibition of Trypanosoma cruzi trypanothione reductase
[11] = target: T4, Pteridine reductase 1 (Leishmania major); experiment: Inhibition of Leishmania major pteridine reductase 1 assessed as reduction in conversion of dihydrobiopterin to tetrahydrobiopterin at 20 uM up to 50 mins in presence of NADPH by cytochrome c reduction coupled photometric assay relative to control
Trypanosoma cruzi = experiment: Growth inhibition of Trypanosoma cruzi Y trypamastigotes infected in human U2OS cells at 10 uM after 72 hrs by Draq 5 staining based high-content automated imaging analysis relative to control; format: functional; settings: read-out: GI
Method in brief: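 U2OS cells (3,000/well) co-seeded with Y strain trypomastigotes at 5:1 right after compound addition; 72 h at 37 °C, 5% CO2. Fixed, stained, imaged and normalized as for the Leishmania assay; host toxicity from cell ratio against negative-control wells.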

Leishmania infantum = experiment: Growth inhibition of Leishmania infantum MHOM/BR/72/BH046 amastigotes infected in human THP1 cells at 10 uM after 48 hrs by Draq 5 staining based high-content automated imaging analysis relative to control; format: functional; settings: MHOM/BR/72/BH046, THP-1, 48 h, read-out: GI
Method in brief: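 THP-1 cells differentiated 48 h with 50 ng/mL PMA, infected 24 h with 6-day-old promastigotes (50 per cell), then treated 48 h; 0.5% DMSO negative, 10 µM amphotericin B positive. Paraformaldehyde-fixed, Draq5-stained, imaged; infection ratio normalized to DMSO-treated infected and non-infected controls.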

Trypanothione reductase [12] = target: T3, Trypanothione reductase; experiment: Mixed-type inhibition of Trypanosoma cruzi trypanothione reductase assessed as reduction in NADPH consumption using varying levels of trypanothione disulfide as substrate by Lineweaver-Burk plot analysis; method in brief: as §3
[13] = target: T1, Pteridine reductase, putative (Trypanosoma brucei); experiment: Inhibition of Trypanosoma brucei pteridine reductase 1 assessed as reduction in conversion of dihydrobiopterin to tetrahydrobiopterin at 20 uM up to 50 mins in presence of NADPH by cytochrome c reduction coupled photometric assay relative to control
[14] = system: Trypanosoma brucei brucei; experiment: Growth inhibition of Trypanosoma brucei brucei Lister 427 bloodstream forms at 10 uM by SYBR Green based assay relative to control; format: functional; settings: read-out: GI
[15] = target: Trypanothione reductase (Trypanosoma cruzi) (UniProt P28593); experiment: Inhibition of Trypanosoma cruzi trypanothione reductase assessed as reduction in NADPH consumption at 10 uM using 100 uM trypanothione disulfide as substrate by spectrophotometric method; method in brief: as §1
[16] = target: Trypanothione reductase (Trypanosoma cruzi) (UniProt P28593); experiment: Inhibition of Trypanosoma cruzi trypanothione reductase assessed as reduction in NADPH consumption at 10 uM using 40 uM trypanothione disulfide as substrate by spectrophotometric method; method in brief: as §1
Trypanosoma brucei = experiment: Inhibition of Trypanosoma brucei glyceraldehyde-3-phosphate dehydrogenase at 10 uM using GAP as substrate in presence of NAD+ by spectrophotometric method relative to control
Method in brief: (§4)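 Recombinant TbGAPDH (200–300 μg protein) in 10 mM triethanolamine, 1.7 mM NaHCO3, 100 mM KCl, 5 mM MgSO4, 1 mM EDTA, pH 7.6, 25 °C, with 400 μM NAD+, 500 μM KH2PO4, 300 μM GAP; NAD+ reduction followed at 340 nm; inhibitors from DMSO stocks; triplicate; reported as percentage activity.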

[17] = Inhibition of Trypanosoma brucei glyceraldehyde-3-phosphate dehydrogenase using GAP as substrate in presence of NAD+ by spectrophotometric method; method in brief: as §4
[18] = target: T1, Pteridine reductase, putative (Trypanosoma brucei); experiment: Inhibition of Trypanosoma brucei pteridine reductase 1 assessed as reduction in conversion of dihydrobiopterin to tetrahydrobiopterin at 50 uM up to 50 mins in presence of NADPH by cytochrome c reduction coupled photometric assay relative to control
[19] = system: Trypanosoma brucei brucei; experiment: Growth inhibition of Trypanosoma brucei brucei Lister 427 bloodstream forms at 50 uM by SYBR Green based assay relative to control; format: functional; settings: read-out: GI
[20] = target: T4, Pteridine reductase 1 (Leishmania major); experiment: Inhibition of Leishmania major pteridine reductase 1 assessed as reduction in conversion of dihydrobiopterin to tetrahydrobiopterin at 50 uM up to 50 mins in presence of NADPH by cytochrome c reduction coupled photometric assay relative to control
[21] = target: Trypanothione reductase (Trypanosoma cruzi) (UniProt P28593); experiment: Inhibition of Trypanosoma cruzi trypanothione reductase assessed as reduction in NADPH consumption at 100 uM using 40 uM trypanothione disulfide as substrate by spectrophotometric method relative to control; method in brief: as §1
[22] = target: Trypanothione reductase (Trypanosoma cruzi) (UniProt P28593); experiment: Inhibition of Trypanosoma cruzi trypanothione reductase assessed as reduction in NADPH consumption at 100 uM using 100 uM trypanothione disulfide as substrate by spectrophotometric method relative to control; method in brief: as §1

inhibition at 10 µM (CYP1A2) [%]	inhibition at 10 µM (CYP2C9) [%]	solubility kinetic [5] [µM]	inhibition at 10 µM (CYP2C19) [%]	solubility kinetic [6] [µM]	inhibition at 10 µM (CYP3A4) [%]	inhibition at 10 µM (CYP2D6) [%]	inhibition (Trypanosoma brucei) [%]	SMILES	inhibition at 10 µM (hERG (KCNH2)) [%]	Activity (786-0) [%]	viability at 10 µM [8] [%]	also measured
99.2	89.3	35 (≈ 12.1 µg/mL)	55.5	70 (≈ 24.2 µg/mL)	38.5	108	–	COc1cccc2c1C(=O)c1oc3c(c1C2=O)c(=O)oc1ccccc13	42.7	89.95	166	inhibition [1]: 41.1%; inhibition [2]: -5.69%; inhibition [3]: 42.6%; pKi (Trypanothione reductase [4]): 4.65; inhibition [7]: -3.51%
–	–	–	–	–	–	–	–	CN(C)CCOc1cc2ccc(OC3=CC(=O)c4cc5ccccc5cc4C3=O)cc2oc1=O	–	–	–	pIC50 [9]: 5.27; pKi (Trypanothione reductase [10]): 5.64
57.3	61.5	70 (≈ 23.3 µg/mL)	107	14 (≈ 4.65 µg/mL)	40.8	102	64	O=C1c2oc3c(c2C(=O)c2cccc(O)c21)c(=O)oc1ccccc13	67.1	82.16	138	inhibition [11]: 28.1%; inhibition of growth at 10 µM (Trypanosoma cruzi): < 20%; inhibition of growth at 10 µM (Leishmania infantum): < 20%; pKi (Trypanothione reductase [12]): 5.25; inhibition [13]: 0.94%; inhibition of growth at 10 µM [14]: < 20%; inhibition [15]: 37.8%; inhibition [16]: 65%
37.8	85.9	35 (≈ 12.2 µg/mL)	63.6	14 (≈ 4.86 µg/mL)	46.8	71.5	75	Nc1ccc2oc(=O)c3c4c(oc3c2c1)C(=O)c1c(O)cccc1C4=O	-7.99	97.94	157	pIC50 [17]: 5.68; inhibition [18]: 5.82%; inhibition of growth at 50 µM [19]: 77%; inhibition [20]: 6.19%; inhibition [21]: inactive; inhibition [22]: inactive
